# Tests used:
# Type in all cases: functional
# Mus musculus [1] = test: Compound was evaluated for the muscle relaxant effect by administering through intravenous route at the pretreatment period of 120 min
# Summary of the method: (§1)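 Rotarod test in male CFLP mice (19–21 g) given compound iv 5–240 min beforehand, in propylene glycol/Chremofor EL/water vehicle diluted with distilled water. Mice were preselected and trained to stay 120 s on a 20 mm rod turning at 12 min⁻¹. Fallers were expressed as percentage of the dose group. ED50 by Litchfield–Wilcoxon.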
# Mus musculus [2] = test: Compound was evaluated for the antimetrazole effect by administering through intravenous route at the pretreatment period of 120 min
# Summary of the method: (§2)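 Male CFLP outbred albino mice (19–21 g) dosed iv, 5–240 min before challenge. Vehicle: 5 mg compound in propylene glycol/Chremofor EL/distilled water (2:1:7 mL), diluted with distilled water. Metrazol (pentylenetetrazol) 125 mg/kg sc in distilled water. Mice counted protected if no tonic-extensor convulsions over 60 min of observation. ED50 and confidence limits by Litchfield–Wilcoxon.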
# Mus musculus [3] = test: Oxazepam brain level after 30 minutes of administration of 0.28 mg/kg in antimetrazole assay
# Mus musculus [4] = test: Ester brain level after 5 minutes of administration of 1.07 mg/kg in antimetrazole assay
# Mus musculus [5] = test: Oxazepam brain level after 5 minutes of administration of 0.96 mg/kg in muscle relaxant assay
# Mus musculus [6] = test: Compound was evaluated for the muscle relaxant effect by administering through intravenous route at the pretreatment period of 20 min; summary of the method: as §1
# Mus musculus [7] = test: Compound was evaluated for the antimetrazole effect by administering through intravenous route at the pretreatment period of 20 min; summary of the method: as §2
# Mus musculus [8] = test: Compound was evaluated for the antimetrazole effect by administering through intravenous route at the pretreatment period of 240 min; summary of the method: as §2
# Mus musculus [9] = test: Oxazepam brain level after 120 minutes of administration of 0.32 mg/kg in antimetrazole assay
# Mus musculus [10] = test: Oxazepam brain level after 30 minutes of administration of 2.82 mg/kg in muscle relaxant assay
# Mus musculus [11] = test: Oxazepam brain level after 10 minutes of administration of 0.46 mg/kg in antimetrazole assay
# Mus musculus [12] = test: Compound was evaluated for the antimetrazole effect by administering through intravenous route at the pretreatment period of 5 min; summary of the method: as §2
# Mus musculus [13] = test: Ester brain level after 5 minutes of administration of 0.96 mg/kg in muscle relaxant assay
# Mus musculus [14] = test: Ester brain level after 30 minutes of administration of 2.82 mg/kg in muscle relaxant assay
# Mus musculus [15] = test: Ester brain level after 120 minutes of administration of 0.32 mg/kg in antimetrazole assay
# Mus musculus [16] = test: Ester brain level after 10 minutes of administration of 0.46 mg/kg in antimetrazole assay
# Mus musculus [17] = test: Compound was evaluated for the antimetrazole effect by administering through intravenous route at the pretreatment period of 10 min; summary of the method: as §2
# Mus musculus [18] = test: Compound was evaluated for the muscle relaxant effect by administering through intravenous route at the pretreatment period of 5 min; summary of the method: as §1
# Mus musculus [19] = test: Compound was evaluated for the muscle relaxant effect by administering through intravenous route at the pretreatment period of 10 min; summary of the method: as §1
# Mus musculus [20] = test: Oxazepam brain level after 5 minutes of administration of 1.07 mg/kg in antimetrazole assay
# Mus musculus [21] = test: Compound was evaluated for the muscle relaxant effect by administering through intravenous route at the pretreatment period of 2400 min
# Mus musculus [22] = test: Ester brain level after 30 minutes of administration of 0.28 mg/kg in antimetrazole assay
# Mus musculus [23] = test: Compound was evaluated for the muscle relaxant effect by administering through intravenous route at the pretreatment period of 240 min; summary of the method: as §1
# Mus musculus [24] = test: Compound was evaluated for the antimetrazole effect by administering through intravenous route at the pretreatment period 240 min; summary of the method: as §2
Structure (SMILES),ED50 (Mus musculus [1]),ED50 (Mus musculus [2]),ED50 (Mus musculus [6]),ED50 (Mus musculus [7]),ED50 (Mus musculus [8]),ED50 (Mus musculus [12]),ED50 (Mus musculus [17]),ED50 (Mus musculus [18]),ED50 (Mus musculus [19]),ED50 (Mus musculus [23]),other results
CCC(CC)C(=O)OC1N=C(c2ccccc2)c2cc(Cl)ccc2NC1=O (stereo not given),4.7 mg/kg,0.32 mg/kg,0.36 mg/kg,0.31 mg/kg,1.97 mg/kg,1.07 mg/kg,0.46 mg/kg,0.95 mg/kg,0.61 mg/kg,–,Brain level (Mus musculus [3]): 286 pM/g; Brain level (Mus musculus [4]): 1250 pM/g; Brain level (Mus musculus [5]): 480 pM/g; Brain level (Mus musculus [9]): 344 pM/g; Brain level (Mus musculus [10]): 5160 pM/g; Brain level (Mus musculus [11]): 339 pM/g; Brain level (Mus musculus [13]): 1440 pM/g; Brain level (Mus musculus [14]): 1820 pM/g; Brain level (Mus musculus [15]): 95 pM/g; Brain level (Mus musculus [16]): 383 pM/g; Brain level (Mus musculus [20]): 374 pM/g; ED50 (Mus musculus [21]): 9.1 mg/kg; Brain level (Mus musculus [22]): 187 pM/g
CC(=O)OC1N=C(c2ccccc2)c2cc(Cl)ccc2NC1=O (stereo not given),2.6 mg/kg,0.47 mg/kg,–,–,–,–,–,–,–,4.8 mg/kg,ED50 (Mus musculus [24]): 1.17 mg/kg
O=C1Nc2ccc(Cl)cc2C(c2ccccc2)=NC1O (stereo not given) [OXAZEPAM],2.4 mg/kg,0.49 mg/kg,0.8 mg/kg,0.21 mg/kg,0.62 mg/kg,0.18 mg/kg,0.16 mg/kg,0.96 mg/kg,0.86 mg/kg,6.6 mg/kg,–
CC(C)(C)C(=O)OC1N=C(c2ccccc2)c2cc(Cl)ccc2NC1=O (stereo not given) [PIVOXAZEPAM],5.6 mg/kg,0.61 mg/kg,–,–,0.8 mg/kg,–,–,–,–,9 mg/kg,–

# From ChEMBL document CHEMBL1121881 (1981)
